Source: ChEMBL document CHEMBL4152203, “Antiproliferative hydrogen sulfide releasing evodiamine derivatives and their apoptosis inducing properties” (Eur J Med Chem, 2018)
The source made the active and inactive calls. The calls are words filed in the database; no cut-off is given here.

Key:
HL-60 [1] = test: Induction of apoptosis in human HL60 cells assessed as viable cells at 0.3 uM after 48 hrs by Annexin V-FITC/propidium iodide staining-based flow cytometric analysis (reference value: 95.56%); format: functional; conditions: HL-60, 48 h, read-out: Activity
Bel-7402 = test: Antiproliferative activity against human Bel7402 cells after 72 hrs by MTT assay; format: functional, cell-based; conditions: Bel-7402, 72 h
Method in brief: (§1)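 Cells seeded and pre-incubated 24 h at 37 °C, 5% CO2, then exposed to compounds for 72 h. MTT (5 mg/mL stock) added for 4 h, formazan dissolved in DMSO for 10 min at room temperature, absorbance read at 570 nm. 0.1% DMSO as negative and 5-FU as positive reference. IC50 derived from inhibition ratios; mean ± SD of three independent experiments.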

HL-60 [2] = test: Induction of apoptosis in human HL60 cells assessed as morphological changes by measuring chromatin condensation at 0.3 to 1.2 uM after 48 hrs by Hoechst 33258 staining-based fluorescence microscopic analysis; format: functional, cell-based
Method in brief: (§2)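 HL-60 pre-incubated 24 h, then treated 48 h with 0, 0.3, 0.6 or 1.2 μM compound or vehicle. Cells were harvested, washed twice in PBS, stained with Hoechst 33258 (2 mg/mL in PBS) for 15 min at room temperature in darkness, washed, mounted and examined by fluorescence microscopy with a DAPI filter.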

HL-60 [3] = test: Induction of apoptosis in human HL60 cells assessed as morphological changes by measuring nuclear fragmentation at 0.3 to 1.2 uM after 48 hrs by Hoechst 33258 staining-based fluorescence microscopic analysis; format: functional, cell-based; method in brief: as §2
HL-60 [4] = test: Induction of apoptosis in human HL60 cells assessed as early apoptotic cells at 1.2 uM after 48 hrs by Annexin V-FITC/propidium iodide staining-based flow cytometric analysis (reference value: 1.11%); format: functional
HL-60 [5] = test: Induction of apoptosis in human HL60 cells assessed as necrotic cells at 0.3 uM after 48 hrs by Annexin V-FITC/propidium iodide staining-based flow cytometric analysis (reference value: 0.02%); format: functional
HL-60 [6] = test: Induction of mitochondrial membrane potential loss in human HL60 cells assessed as cell population with intact mitochondrial membrane potential at 1.2 uM after 48 hrs by JC1 staining-based flow cytometry analysis (reference value: 92.35%); format: functional
HL-60 [7] = test: Induction of mitochondrial membrane potential loss in human HL60 cells assessed as cell population with mitochondrial membrane potential collapse at 1.2 uM after 48 hrs by JC1 staining-based flow cytometry analysis (reference value: 7.65%); format: functional
HL-60 [8] = test: Induction of apoptosis in human HL60 cells assessed as decrease in cyclin B1 protein expression level at 0.3 to 1.2 uM after 48 hrs by Western blot analysis; format: functional, cell-based
Method in brief: (§3)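 HL-60 treated in triplicate with 0.3, 0.6 or 1.2 μM compound; exposure is 72 h in the methods and 48 h in the legend. Lysates were run on 10% SDS-PAGE, transferred to nitrocellulose, blocked in 5% milk, and probed overnight at 4 °C with monoclonal antibodies (Bcl-2, Bax, cytochrome c, caspase-9/-3, p53, cyclin B1, cdc2). ECL detection; densitometry relative to GAPDH.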

HL-60 [9] = test: Induction of mitochondrial membrane potential loss in human HL60 cells assessed as cell population with mitochondrial membrane potential collapse at 0.6 uM after 48 hrs by JC1 staining-based flow cytometry analysis (reference value: 7.65%); format: functional
HL-60 [10] = test: Induction of apoptosis in human HL60 cells assessed as increase in cytosolic cytochrome c level at 0.3 to 1.2 uM after 48 hrs by Western blot analysis; format: functional, cell-based; method in brief: as §3
SGC-7901 = test: Antiproliferative activity against human SGC7901 cells after 72 hrs by MTT assay; format: functional, cell-based; conditions: SGC-7901, 72 h; method in brief: as §1
HL-60 [11] = test: Cell cycle arrest in human HL60 cells assessed as accumulation at G1 phase at 1.2 uM after 48 hrs by propidium iodide/RNase A staining-based flow cytometric analysis (reference value: 65.75%); format: functional
HL-60 [12] = test: Cell cycle arrest in human HL60 cells assessed as accumulation at S phase at 1.2 uM after 48 hrs by propidium iodide/RNase A staining-based flow cytometric analysis (reference value: 24.06%); format: functional
HL-60 [13] = test: Antiproliferative activity against human HL60 cells after 72 hrs by MTT assay; format: functional, cell-based; conditions: HL-60, 72 h; method in brief: as §1
HL-60 [14] = test: Induction of apoptosis in human HL60 cells assessed as early apoptotic cells at 0.6 uM after 48 hrs by Annexin V-FITC/propidium iodide staining-based flow cytometric analysis (reference value: 2.31%); format: functional
HL-60 [15] = test: Induction of apoptosis in human HL60 cells assessed as viable cells at 1.2 uM after 48 hrs by Annexin V-FITC/propidium iodide staining-based flow cytometric analysis (reference value: 95.56%); format: functional; conditions: HL-60, 48 h, read-out: Activity
HL-60 [16] = test: Induction of apoptosis in human HL60 cells assessed as upregulation of caspase9 level at 0.3 to 1.2 uM after 48 hrs by Western blot analysis; format: functional, cell-based; method in brief: as §3
HL-60 [17] = test: Induction of apoptosis in human HL60 cells assessed as downregulation of Bcl2 expression at 0.3 to 1.2 uM after 48 hrs by Western blot analysis; format: functional, cell-based; method in brief: as §3
HL-60 [18] = test: Induction of apoptosis in human HL60 cells assessed as increase in Bax level at 0.3 to 1.2 uM after 48 hrs by Western blot analysis; format: functional, cell-based; method in brief: as §3
HL-60 [19] = test: Cell cycle arrest in human HL60 cells assessed as accumulation at G2/M phase at 1.2 uM after 48 hrs by propidium iodide/RNase A staining-based flow cytometric analysis (reference value: 10.19%); format: functional
HL-60 [20] = test: Induction of apoptosis in human HL60 cells assessed as necrotic cells at 1.2 uM after 48 hrs by Annexin V-FITC/propidium iodide staining-based flow cytometric analysis (reference value: 0.02%); format: functional
HL-60 [21] = test: Cell cycle arrest in human HL60 cells assessed as accumulation at G1 phase at 0.6 uM after 48 hrs by propidium iodide/RNase A staining-based flow cytometric analysis (reference value: 65.75%); format: functional
HL-60 [22] = test: Cell cycle arrest in human HL60 cells assessed as accumulation at G2/M phase at 0.3 uM after 48 hrs by propidium iodide/RNase A staining-based flow cytometric analysis (reference value: 10.19%); format: functional
HL-60 [23] = test: Cell cycle arrest in human HL60 cells assessed as accumulation at G1 phase at 0.3 uM after 48 hrs by propidium iodide/RNase A staining-based flow cytometric analysis (reference value: 65.75%); format: functional
HL-60 [24] = test: Induction of apoptosis in human HL60 cells assessed as apoptotic cells after 48 hrs by Annexin V-FITC/propidium iodide staining-based flow cytometric analysis; format: functional, cell-based
MCF7 = test: Antiproliferative activity against human MCF7 cells after 72 hrs by MTT assay; format: functional, cell-based; conditions: MCF7, 72 h; method in brief: as §1
HL-60 [25] = test: Induction of mitochondrial membrane potential loss in human HL60 cells assessed as cell population with intact mitochondrial membrane potential at 0.6 uM after 48 hrs by JC1 staining-based flow cytometry analysis (reference value: 92.35%); format: functional
HL-60 [26] = test: Induction of mitochondrial membrane potential loss in human HL60 cells assessed as cell population with mitochondrial membrane potential collapse at 0.3 uM after 48 hrs by JC1 staining-based flow cytometry analysis (reference value: 7.65%); format: functional
HL-60 [27] = test: Induction of apoptosis in human HL60 cells assessed as upregulation of caspase3 level at 0.3 to 1.2 uM after 48 hrs by Western blot analysis; format: functional, cell-based; method in brief: as §3

CN1c2ccccc2C(=O)N2CCc3c(n(CCCCC(=O)OCCCCOc4ccc(-c5cc(=S)ss5)cc4)c4ccccc34)C21 (stereo not given)
viability at 0.3 µM (HL-60 [1]): 88.7% | IC50 (Bel-7402): 48.9 µM | Activity (HL-60 [2]): Active | Activity (HL-60 [3]): Active | Activity (HL-60 [4]): 12.6% | Activity (HL-60 [5]): 0.06% | Activity (HL-60 [6]): 64.99% | Activity (HL-60 [7]): 35.01% | Activity (HL-60 [8]): Active | Activity (HL-60 [9]): 21.32% | Activity (HL-60 [10]): Active | IC50 (SGC-7901): > 50 µM | Activity (HL-60 [11]): 35.32% | Activity (HL-60 [12]): 42.66% | IC50 (HL-60 [13]): 580 nM | Activity (HL-60 [14]): 19.5% | viability at 1.2 µM (HL-60 [15]): 39.2% | Activity (HL-60 [16]): Active | Activity (HL-60 [17]): Active | Activity (HL-60 [18]): Active | Activity (HL-60 [19]): 22.02% | Activity (HL-60 [20]): 0.11% | Activity (HL-60 [21]): 38.55% | Activity (HL-60 [22]): 11.41% | Activity (HL-60 [23]): 47.1% | Activity (HL-60 [24]): Dose-dependent effect | IC50 (MCF7): 44.8 µM | Activity (HL-60 [25]): 78.68% | Activity (HL-60 [26]): 13.33% | Activity (HL-60 [27]): Active
